Reference: ChEMBL document CHEMBL3785019, “Dihydropyrazole derivatives as telomerase inhibitors: Structure-based design, synthesis, SAR and anticancer evaluation in vitro and in vivo” (Eur J Med Chem, 2016)
Calls of active or inactive are those of the source. The calls are words filed in the database; no cut-off is given here.

Assays:
[1] = Cytotoxicity against human PC3 cells after 48 hrs by MTT assay; format: functional, cell-based, PC-3
Method in brief: (§1)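 Tumor cells in log phase in RPMI 1640 + 10% FBS, seeded at 3×10^4 cells mL-1 and incubated 24 h (37 °C, 5% CO2). Test samples added at pre-set concentrations (6 wells each), doxorubicin as reference; 48 h exposure. MTT (2.5 mg·mL-1 in PBS) added for 4 h, formazan dissolved in DMSO, A570 read.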

Bcap37 = assay: Cytotoxicity against human Bcap37 cells after 48 hrs by MTT assay; format: functional, cell-based; method in brief: as §1
[2] = Cytotoxicity against human MGC803 cells after 48 hrs by MTT assay; format: functional, cell-based, MGC-803; method in brief: as §1
HepG2 [3] = assay: Cytotoxicity against human HepG2 cells after 48 hrs by MTT assay; format: functional, cell-based; method in brief: as §1
[4] = Cytotoxicity against human GES-1 cells after 48 hrs by MTT assay; format: cell-based; details: GES1, 48 h
Method in brief: (§2)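 Human normal gastric mucosa GES-1 and liver L-02 cells; MTT assay; IC50 expressed in mM as mean of triplicate experiments.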

[5] = Cytotoxicity against human L02 cells after 48 hrs by MTT assay; format: cell-based; details: L02, 48 h; method in brief: as §2
CCRF S-180 [6] = assay: Antitumor activity against mouse S180 cells xenografted in Kunming mouse assessed as tumor weight at 60 mg/kg/day, QD administered via oral gavage for 10 consecutive days (reference value: 1.98 +/- 0.22g); format: functional
Method in brief: (§3)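 Kunming mice (20 ± 2 g) inoculated subcutaneously in right front armpit with seven-day-old ascites (0.2 ml, 2 × 10^6 cells). 24 h later randomized, 10 per group; oral gavage 60 mg/kg/day or normal saline (10 mL/kg) once daily for ten days. Sacrificed day 11; tumors and mice weighed. Inhibition rate = (Wcontrol − Wtreated)/Wcontrol × 100%.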

CCRF S-180 [7] = assay: Antitumor activity against mouse S180 cells xenografted in Kunming mouse assessed as inhibition of tumor growth at 60 mg/kg/day, QD administered via oral gavage for 10 consecutive days; format: functional; details: CCRF S-180, po, read-out: TGI; method in brief: as §3
HepG2 [8] = assay: Antitumor activity against human HepG2 cells xenografted in Kunming mouse assessed as inhibition of tumor growth at 60 mg/kg/day, QD administered via oral gavage for 10 consecutive days; format: functional; details: read-out: TGI; method in brief: as §3
Mus musculus [9] = assay: Toxicity in mouse S180 cells xenografted Kunming mouse assessed as body weight at 60 mg/kg/day, QD administered via oral gavage for 10 consecutive days measured on day 11 (reference value: 23.84 +/- 2.11g); format: organism-based, CCRF S-180; details: in vivo; method in brief: as §3
Mus musculus [10] = assay: Toxicity in human HepG2 cells xenografted Kunming mouse assessed as body weight at 60 mg/kg/day, QD administered via oral gavage for 10 consecutive days measured on day 11 (reference value: 25 +/- 1.65g); format: organism-based; details: in vivo; method in brief: as §3
Mus musculus [11] = assay: Toxicity in Kunming mouse xenografted with mouse EAC cells assessed as body weight at 60 mg/kg/day, QD administered via oral gavage for 10 consecutive days measured on day 11 (reference value: 19.52 +/- 1.17g); format: organism-based, Ehrlich; details: in vivo
[12] = Antitumor activity against mouse EAC cells xenografted in Kunming mouse assessed as survival time at 60 mg/kg/day, QD administered via oral gavage for 10 consecutive days days (reference value: 16.6 +/- 2.02days); format: functional, Ehrlich
Method in brief: (§4)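 EAC cells were grown in RPMI-1640 with 10% heat-inactivated FBS and were kept as ascites by passaging 0.2 mL (2 × 10^6 cells) between mice. Kunming mice weighing 20 ± 2 g were used. Survival was followed by mortality. Mean survival time is the sum of each mouse's survival days divided by the number of mice. %ILS is the […].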

[13] = Antitumor activity against mouse EAC cells xenografted in Kunming mouse assessed as prolongation of survival time at 60 mg/kg/day, QD administered via oral gavage for 10 consecutive days days relative to untreated control; format: functional; details: Ehrlich; method in brief: as §4
Rattus norvegicus = assay: Antitumor activity against DEN induced Sprague-Dawley rat hepatic tumor assessed as improvement of pathological changes at 50 mg/kg, po qd for 10 consecutive weeks by HE-staining based microscopic analysis; format: functional, organism-based
Method in brief: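 Male SD rats (120~160 g) gavaged with DEN 8 mg/kg once daily, 6 days/week; DEN continued to week 16. From week 10, compound given orally at 50 mg·kg-1 once daily for 10 consecutive weeks; n = 12 per group. Similar parts of left liver lobe fixed in 4% polyformaldehyde, paraffin-embedded, sectioned, HE stained; histopathology viewed at ×200.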

[14] = molecular target: T1, Telomerase reverse transcriptase (Homo sapiens, UniProt O14746); assay: Inhibition of telomerase in human MGC-803 cells after 24 hrs by TRAP-PCR-ELISA assay; format: cell-based
Method in brief: (§5)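 Cells lysed in RIPA on ice for 30 min; extract incubated with TRAP mix at 25 °C for 30 min, then 35 PCR cycles. Products hybridized to DIG probe, captured on streptavidin, detected with peroxidase anti-DIG at 490 nm; mean±SD.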

HepG2 [15] = assay: Antitumor activity against human HepG2 cells xenografted in Kunming mouse assessed as tumor weight at 60 mg/kg/day, QD administered via oral gavage for 10 consecutive days (reference value: 1.93 +/- 0.20g)
[16] = molecular target: T1, Telomerase reverse transcriptase; assay: Inhibition of telomerase in human MGC-803 cells upto 60 uM after 24 hrs by TRAP-PCR-ELISA assay; format: cell-based; method in brief: as §5
[17] = Homo sapiens, PC-3, 48 h, read-out: IC50
[18] = Homo sapiens, Bcap37, 48 h, read-out: IC50
[19] = Homo sapiens, MGC-803, 48 h, read-out: IC50
[20] = Homo sapiens, HepG2, 48 h, read-out: IC50

T1 sequence (O14746 whole entry): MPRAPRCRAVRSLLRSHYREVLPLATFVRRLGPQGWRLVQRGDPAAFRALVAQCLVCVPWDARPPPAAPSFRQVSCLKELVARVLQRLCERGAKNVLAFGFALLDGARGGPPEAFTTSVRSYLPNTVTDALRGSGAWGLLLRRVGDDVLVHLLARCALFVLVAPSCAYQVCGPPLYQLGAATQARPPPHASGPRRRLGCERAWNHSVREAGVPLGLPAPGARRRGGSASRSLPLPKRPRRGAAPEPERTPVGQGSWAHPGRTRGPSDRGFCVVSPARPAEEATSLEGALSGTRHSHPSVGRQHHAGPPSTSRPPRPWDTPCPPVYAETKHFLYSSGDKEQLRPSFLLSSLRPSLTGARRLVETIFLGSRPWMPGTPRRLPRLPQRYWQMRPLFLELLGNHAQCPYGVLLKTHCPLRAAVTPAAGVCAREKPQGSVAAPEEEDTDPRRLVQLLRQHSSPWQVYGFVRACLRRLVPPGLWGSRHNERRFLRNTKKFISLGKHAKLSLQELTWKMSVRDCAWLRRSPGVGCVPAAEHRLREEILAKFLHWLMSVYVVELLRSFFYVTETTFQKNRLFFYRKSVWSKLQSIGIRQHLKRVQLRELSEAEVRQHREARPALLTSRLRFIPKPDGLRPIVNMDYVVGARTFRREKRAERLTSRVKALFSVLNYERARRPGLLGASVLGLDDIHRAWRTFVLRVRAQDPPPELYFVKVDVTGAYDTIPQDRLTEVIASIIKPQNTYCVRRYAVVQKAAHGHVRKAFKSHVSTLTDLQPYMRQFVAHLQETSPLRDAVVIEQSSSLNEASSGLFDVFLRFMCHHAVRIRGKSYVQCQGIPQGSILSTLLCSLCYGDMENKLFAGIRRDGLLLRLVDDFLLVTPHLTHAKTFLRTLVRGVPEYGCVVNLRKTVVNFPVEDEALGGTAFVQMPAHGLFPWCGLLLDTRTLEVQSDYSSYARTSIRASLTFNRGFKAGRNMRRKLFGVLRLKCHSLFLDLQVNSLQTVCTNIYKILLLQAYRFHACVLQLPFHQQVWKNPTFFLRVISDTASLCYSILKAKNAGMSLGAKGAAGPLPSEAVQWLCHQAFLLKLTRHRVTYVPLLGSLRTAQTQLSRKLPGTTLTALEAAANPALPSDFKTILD

SMILES | IC50 [1, 17] [µM] | IC50 (Bcap37; [18]) [µM] | IC50 [2, 19] [µM] | IC50 (HepG2 [3]; [20]) [µM] | IC50 [14] [µM] | IC50 ([2]; mgc-803) | IC50 (HepG2 [3]; hepg2) | also measured
CCCCN(CCCC)CC(=O)N1N=C(c2cc3ccccc3oc2=O)CC1c1ccccc1 (configuration not stated) | 4.87 | 3.37 | 2.96 | 2.45 | 0.98 |  |  | IC50 [4]: 1640 µM; IC50 [5]: 1620 µM; Activity (CCRF S-180 [6]): 1.01 g; inhibition in vivo at 60 mg/kg/day (CCRF S-180 [7]): 48.9%; inhibition in vivo at 60 mg/kg/day (HepG2 [8]): 46.1%; Activity (Mus musculus [9]): 24.64 g; Activity (Mus musculus [10]): 27.11 g; Activity (Mus musculus [11]): 19.6 g; Survival [12]: 23.89 days; survival at 60 mg/kg/day [13]: 43.9%; Activity (Rattus norvegicus): Active; Activity (HepG2 [15]): 1.04 g
CNCC(=O)N1N=C(c2cc3ccccc3oc2=O)CC1c1ccccc1 (configuration not stated) | 2.3 | 4.22 | 12.8 | 24 | 3.15 |  |  | 
O=C(CN1CCC(O)CC1)N1N=C(c2cc3ccccc3oc2=O)CC1c1ccccc1 (configuration not stated) |  |  |  |  |  | Not Active | Not Active | IC50 ([1]; pc-3): Not Active; IC50 (Bcap37; bcap37): Not Active; inhibition [16]: inactive
O=C(c1ccccc1Cl)N1N=C(c2cc3ccccc3oc2=O)CC1c1ccccc1 (configuration not stated) | 6.37 | 9.3 | 6.64 | 5.44 | 13.1 |  |  | 
O=C(CN1CCC(Cl)CC1)N1N=C(c2cc3ccccc3oc2=O)CC1c1ccccc1 (configuration not stated) |  | 24.2 |  |  | 57.8 | Not Active | Not Active | IC50 ([1]; pc-3): Not Active
CC1=NN(C(=O)CCc2ccccc2)C(c2ccccc2O)C1 (configuration not stated) | 9.38 | 25.7 | 24.1 | 20.6 | 11 |  |  | 
COc1ccc(NCC(=O)N2N=C(C)CC2c2ccccc2O)cc1 (configuration not stated) | 51.6 | 45.5 | 9.87 | 39.1 | 22.3 |  |  | 
CC1=NN(C(=O)CCl)C(c2cc(Br)ccc2O)C1 (configuration not stated) | 8.89 | 32.3 | 13.5 | 16.3 | 3.17 |  |  | 
O=C(CN1CCC(c2ccccc2)CC1)N1N=C(c2cc3ccccc3oc2=O)CC1c1ccccc1 (configuration not stated) |  |  |  |  | 35.7 | Not Active | Not Active | IC50 ([1]; pc-3): Not Active; IC50 (Bcap37; bcap37): Not Active
CC(C)CNCC(=O)N1N=C(c2cc3ccccc3oc2=O)CC1c1ccccc1 (configuration not stated) | 1.92 | 6.3 | 29.7 | 9.97 | 3.17 |  |  | 
CC1=NN(C(=O)COc2ccc(Cl)cc2)C(c2ccccc2O)C1 (configuration not stated) | 38.8 |  |  |  | 54.4 | Not Active | Not Active | IC50 (Bcap37; bcap37): Not Active
CC1=NN(C(=O)CN2CCCC2)C(c2ccccc2O)C1 (configuration not stated) | 6.67 | 5.35 | 17.9 | 5.54 | 5.44 |  |  | 
CC1=NN(C(=O)CN2CCN(C(=O)OC(C)(C)C)CC2)C(c2ccccc2O)C1 (configuration not stated) | 3.44 | 6.74 | 17.6 | 5 | 6.77 |  |  | 
CC1=NN(S(=O)(=O)c2ccc([N+](=O)[O-])cc2)C(c2cc(Cl)ccc2O)C1 (configuration not stated) | 44.2 | 52.3 |  |  | 41.2 | Not Active | Not Active | 
